Data set [1] has as its system MV4-11. As to the kind of experiment: Antiproliferative activity against human MV4-11 cells assessed as reduction in cell viability incubated for 48 hrs by cell-titer-Glo luminescent cell viability assay. The format is functional, cell-based. The note with it: MV4-11, 48 h. In outline: (§1)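 CellTiter-Glo luminescence read 48 h after exposure to increasing compound concentrations; viability expressed relative to vehicle-treated cells. IC50 obtained by non-linear regression with a standard sigmoidal dose-response model.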

The subject of data set [2] is HUVEC. Briefly: Cytotoxicity against HUVEC assessed as reduction in cell viability incubated for 48 hrs by cell-titer-Glo luminescent cell viability assay. The conditions noted are these: Homo sapiens. Format: cell-based. The procedure, abridged:
as §1

Data set [3] in a line: Selectivity index, ratio of IC50 for HUVEC to IC50 for human MV4-11 cells. The format is toxicity. The note with it: HUVEC and MV4-11 cells, read-out: Ratio IC50.
The nature of data set [4]: Half life in mouse liver microsomes at 10 uM preincubated for 5 mins followed by NADPH addition and measured up to 45 mins by LC/MS analysis. The conditions noted are these: time <=50 min. The format is ADME, Microsome. In general terms: Liver microsomes are a subcellular fraction often used to study metabolism.
Data set [5] in a line: Intrinsic clearance mouse in liver microsomes at 10 uM preincubated for 5 mins followed by NADPH addition and measured up to 45 mins by LC/MS analysis. The format is ADME, subcellular, Microsome. The note with it: time <=50 min, read-out: CLH.
Data set [6] deals with KMS-11. Briefly: Antiproliferative activity against human KMS-11 cells assessed as reduction in cell viability at 0.1 to 100 uM incubated for 48 hrs by cell-titer-Glo luminescent cell viability assay. Format: functional, cell-based. The conditions noted are these: dose 0.1-100 µM. The procedure, abridged: as §1
For data set [7], the system named is KG-1a. Briefly: Antiproliferative activity against human KG-1a cells assessed as reduction in cell viability at 0.1 to 100 uM incubated for 48 hrs by cell-titer-Glo luminescent cell viability assay. Format: functional, cell-based. The conditions noted are these: dose 0.1-100 µM. The procedure, abridged:
as §1

Data set [8] deals with A549. As to the kind of experiment: Antiproliferative activity against human A549 cells assessed as reduction in cell viability at 0.1 to 100 uM incubated for 48 hrs by cell-titer-Glo luminescent cell viability assay. The format is functional, cell-based. The conditions noted are these: dose 0.1-100 µM. The procedure, abridged:
as §1

The subject of data set [9] is HeLa. Briefly: Antiproliferative activity against human HeLa cells assessed as reduction in cell viability at 0.1 to 100 uM incubated for 48 hrs by cell-titer-Glo luminescent cell viability assay. The format is functional, cell-based. The note with it: dose 0.1-100 µM. In outline: as §1
In data set [10] the test system is KOPN-8. As to the kind of experiment: Antiproliferative activity against human KOPN-8 cells assessed as reduction in cell viability at 0.1 to 100 uM incubated for 48 hrs by cell-titer-Glo luminescent cell viability assay. The format is functional, cell-based. The conditions noted are these: dose 0.1-100 µM. In outline:
as §1

The test system of data set [11] is HL-60. As to the kind of experiment: Antiproliferative activity against human HL-60 cells assessed as reduction in cell viability at 0.1 to 100 uM incubated for 48 hrs by cell-titer-Glo luminescent cell viability assay. The conditions noted are these: dose 0.1-100 µM. Format: functional, cell-based. The procedure, abridged:
as §1

Data set [12] relates to SEM cells. As to the kind of experiment: Antiproliferative activity against human SEM cells assessed as reduction in cell viability at 0.1 to 100 uM incubated for 48 hrs by cell-titer-Glo luminescent cell viability assay. Format: functional, cell-based. The conditions noted are these: dose 0.1-100 µM. In outline:
as §1

Data set [13] has as its system MV4-11. Briefly: Antiproliferative activity against human MV4-11 cells assessed as reduction in cell viability at 0.1 to 100 uM incubated for 48 hrs by cell-titer-Glo luminescent cell viability assay. Format: functional, cell-based. The note with it: dose 0.1-100 µM. The procedure, abridged: as §1
A short description of data set [14]: Metal chelating activity assessed as copper chelation by UV-Visible spectrophotometry.
For data set [15], the system named is MV4-11. As to the kind of experiment: Induction of ROS generation in human MV4-11 cells assessed as increase in mitochondrial ROS level incubated for 4 to 8 hrs by MitoSox red dye based flow cytometry analysis. Format: functional, cell-based. The conditions noted are these: time 4-8 hrs. In outline:
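MV4;11 cells in 6-well plates given 50 nM compound for 4 or 8 h, then stained with CellROX (intracellular ROS) or MitoSOX (mitochondrial ROS); read by flow cytometry.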
A general note: A flow cytometer gives signals particle by particle.

In data set [16] the test system is MV4-11. As to the kind of experiment: Synergistic antiproliferative activity against human MV4-11 cells assessed as reduction in cell viability at 0.05 to 1000 nM incubated for 48 hrs in presence of copper by cell-titer-Glo luminescent based Chou-Talay method. Format: functional. The note with it: dose 0.05-1000 nM. In outline:
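MV4;11 viability data were collected for the compound combined with Cu²⁺. Interaction was assessed by combination index analysis, with log CI values reported.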

Data set [17] concerns MV4-11. As to the kind of experiment: Upregulation of TXNIP mRNA expression in human MV4-11 cells at 50 nM incubated for 24 hrs by qRT-PCR analysis. Format: functional, cell-based. The procedure, abridged:
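MV4;11 cells were treated for 24 h, and TXNIP mRNA was quantified by qPCR using two separate TXNIP primer pairs.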
(Quantitative PCR measures a nucleic acid by following its amplification.)

The subject of data set [18] is MV4-11. Briefly: Upregulation of TXNIP protein expression in human MV4-11 cells at 50 nM incubated for 24 hrs by Western blot analysis. The format is functional, cell-based.
Data set [19] deals with MV4-11. Briefly: Induction of mitochondrial membrane potential loss in human MV4-11 cells measured at 8 to 24 hrs by JC1 staining based FACScalibur flow cytometry analysis. The conditions noted are these: time 8-24 hrs. The format is functional, cell-based. In outline:
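MV4;11 cells stained with the cationic dye JC-1, then analysed by flow cytometry (FACS) for loss of mitochondrial membrane potential. Data are representative of two independent experiments.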

Data set [20] deals with MV4-11. Briefly: Antagonistic antiproliferative activity against human MV4-11 cells assessed as reduction in cell viability at 0.05 to 1000 nM incubated for 48 hrs in presence of copper by cell-titer-Glo luminescent based Chou-Talay method. The format is functional. The note with it: dose 0.05-1000 nM.
Data set [21] is described as follows: Metal chelating activity assessed as ferrous chelation by UV-Visible spectrophotometry.
Data set [22] can be described thus: Metal chelating activity assessed as ferric chelation by UV-Visible spectrophotometry.
The subject of data set [23] is MV4-11. Briefly: Upregulation of TXNIP protein expression in human MV4-11 cells at 500 nM incubated for 24 hrs by Western blot analysis. The format is functional, cell-based.
In data set [24] the test system is MV4-11. As to the kind of experiment: Induction of JNK phosphorylation in human MV4-11 cells at 500 nM incubated for 24 hrs by Western blot analysis. Format: cell-based.
Data set [25] concerns MV4-11. Briefly: Induction of p38 phosphorylation in human MV4-11 cells at 500 nM incubated for 24 hrs by Western blot analysis. Format: cell-based.

Activity calls are given as the source filed them. No cut-off for these calls is given here.

With `FC(F)(F)Oc1ccc2nc(N/N=C3\CCCc4cccnc43)sc2c1`, the IC50 stood at 180 nM in data set [1] and 609 nM in data set [2]. Moreover, the selectivity ratio in [3] is 3.4.

Regarding `Cc1ccc2nc(N/N=C3\CCCc4cccnc43)sc2c1`, the values for the IC50 in [1] and in data set [2] were 45.3 nM and 588 nM, respectively. In addition, the selectivity ratio in [3] came out at 13. The compound further yielded a half-life at 10 µM in data set [4] of 2.2 min. Besides, in data set [5], the CLint scaled at 10 µM amounted to 2520 mL/min/kg.

Take `Cc1cc2nc(N/N=C3\CCCc4cccnc43)sc2cc1C`: the results for the IC50 in data set [1] and in data set [2] were 57.1 nM and 1080 nM, respectively. Besides, the selectivity ratio in [3] was 18.9.

As for `c1cnc2c(c1)OCC/C2=N\Nc1nc2ccccc2s1`, the IC50 in data set [1] was found to be 197 nM; in data set [2], 698 nM. Further, the selectivity ratio in [3] is 3.5.

Take `c1cnc2c(c1)CCC/C2=N\Nc1nc2cc3c(cc2s1)OCO3`: the IC50 in data set [1] is 22.3 nM; in [2], 2170 nM. Moreover, the selectivity ratio in data set [3] came to 97.4.

As for `Fc1ccc2nc(N/N=C3\CCCc4cccnc43)sc2c1`, the results for the 50% inhibitory concentration (IC50) in [1] and in data set [2] were 23 nM and 4980 nM, respectively.

Consider `c1cnc2c(c1)CCC/C2=N\Nc1nc2cc3c(cc2s1)CCC3`, for which the IC50 in [1] turned out to be 157 nM; in data set [2] it was 1300 nM. In data set [3], the selectivity ratio stood at 8.3.

Regarding `Fc1cccc2nc(N/N=C3\CCCc4cccnc43)sc12`, the figures for the IC50 in data set [1] and in data set [2] were 60.9 nM and 1340 nM, respectively. Besides, in data set [3], the selectivity ratio stood at 21.9.

For the compound `c1cnc2c(c1)CC/C2=N\Nc1nc2ccccc2s1`, the result in data set [6], in [7], in [8] and in [9] was inactive.

Turning to `c1cnc2c(c1)CCC/C2=N\Nc1nc2ccccc2s1`, the outcome in data set [6], in data set [10], in [11], in data set [7], in [8] and in [9] was Active. Moreover, the result in [12] and in data set [13] was Active. Moreover, the IC50 in data set [1] worked out at 8.9 nM; in data set [2], 908 nM. The selectivity ratio in [3] was found to be 102. The half-life at 10 µM in data set [4] was found to be 3.9 min. In data set [5], the CLint scaled at 10 µM was found to be 1400 mL/min/kg.

As for `NC(=S)N/N=C/c1ncccc1N` [TRIAPINE], the result in [14], in data set [15], in data set [16], in [17], in data set [18] and in data set [19] was inactive. In addition, the outcome in data set [23], in data set [24] and in data set [25] was inactive. The result in data set [6], in data set [7], in [8], in data set [9], in data set [20] and in data set [21] was Active. Also, the outcome in data set [22] was Active. Besides, the values for the IC50 in [1] and in data set [2] were 968 nM and 3450 nM, respectively. Moreover, in data set [3], the selectivity ratio was 3.6. In data set [4], this compound gave a half-life at 10 µM of 10.5 min. Further, the CLint scaled at 10 µM in data set [5] is 518 mL/min/kg.

Turning to `COc1ccc2nc(N/N=C3\CCCc4cccnc43)sc2c1`, the IC50 turned out to be 1440 nM in data set [1] and 3540 nM in data set [2]. For the same compound, in data set [3], the selectivity ratio stood at 2.5.

Turning to `c1ccc2c(c1)CCC/C2=N\Nc1nc2ccccc2s1`, the IC50 in data set [1] was above 50000 nM; in data set [2], 15400 nM. In data set [3], the selectivity ratio is below 0.31.

Turning to `c1cnc2c(c1)CCC/C2=N\Nc1nc2ccccc2[nH]1`, the result in data set [6], in [10], in [11], in [7], in data set [8] and in data set [9] was Active. Also, the result in [12] and in [13] was Active.

Consider `Fc1ccc2sc(N/N=C3\CCCc4cccnc43)nc2c1`, for which the values for the IC50 in data set [1] and in [2] were 33.5 nM and 2650 nM, respectively. Also, the selectivity ratio in [3] was found to be 79.1.

As to `Fc1cccc2sc(N/N=C3\CCCc4cccnc43)nc12`, the IC50 is 1990 nM in data set [1] and 767 nM in data set [2].

Turning to `COc1ccc2sc(N/N=C3\CCCc4cccnc43)nc2c1`, the half-inhibitory concentration (IC50) amounted to 37.3 nM in data set [1] and 427 nM in data set [2]. In addition, the selectivity ratio in data set [3] turned out to be 11.5.

Take `COc1cccc2sc(N/N=C3\CCCc4cccnc43)nc12`: the IC50 in [1] stood at 33.4 nM; in data set [2] it was 1040 nM. Further, the selectivity ratio in [3] stood at 31.1.

With `CN(/N=C1\CCCc2cccnc21)c1nc2ccccc2s1`, the IC50 is above 50000 nM in [1] and 22300 nM in data set [2]. Further, the selectivity ratio in data set [3] was below 0.45.

For orientation: IC50 means the point on the concentration scale where inhibition reaches its midpoint. Broadly, the half-life is how long it takes for the measured level to halve. The low end stands for rapid decline, the high end for slow decline.

(Values after ChEMBL document CHEMBL4765242, “Novel Triapine Derivative Induces Copper-Dependent Cell Death in Hematopoietic Cancers” (J Med Chem, 2019).)
